Experimental data published in ChEMBL document CHEMBL1134488, “Potent reversible inhibitors of the protein tyrosine phosphatase CD45” (J Med Chem, 2001).
Where a SMILES comes first, the peptide text is derived from it. The star is where a group is joined. Phenanthrenequinone2carbonyl = O=C1C(=O)c2cc(C(=O)*)ccc2-c2ccccc21; 3Phenanthroyl(9,10-dioxo) = O=C1C(=O)c2ccc(C(=O)*)cc2-c2ccccc21; X1 = O=C1C(=O)c2cc(N*)ccc2-c2ccccc21

Tests used:
[1] = molecular target: T1, Receptor-type tyrosine-protein phosphatase C (Homo sapiens, UniProt P08575); assay: In vitro inhibitory activity against the cytosolic portion of CD45 protein-tyrosine phosphatase using pNPP as the substrate
T1 sequence (P08575 whole entry): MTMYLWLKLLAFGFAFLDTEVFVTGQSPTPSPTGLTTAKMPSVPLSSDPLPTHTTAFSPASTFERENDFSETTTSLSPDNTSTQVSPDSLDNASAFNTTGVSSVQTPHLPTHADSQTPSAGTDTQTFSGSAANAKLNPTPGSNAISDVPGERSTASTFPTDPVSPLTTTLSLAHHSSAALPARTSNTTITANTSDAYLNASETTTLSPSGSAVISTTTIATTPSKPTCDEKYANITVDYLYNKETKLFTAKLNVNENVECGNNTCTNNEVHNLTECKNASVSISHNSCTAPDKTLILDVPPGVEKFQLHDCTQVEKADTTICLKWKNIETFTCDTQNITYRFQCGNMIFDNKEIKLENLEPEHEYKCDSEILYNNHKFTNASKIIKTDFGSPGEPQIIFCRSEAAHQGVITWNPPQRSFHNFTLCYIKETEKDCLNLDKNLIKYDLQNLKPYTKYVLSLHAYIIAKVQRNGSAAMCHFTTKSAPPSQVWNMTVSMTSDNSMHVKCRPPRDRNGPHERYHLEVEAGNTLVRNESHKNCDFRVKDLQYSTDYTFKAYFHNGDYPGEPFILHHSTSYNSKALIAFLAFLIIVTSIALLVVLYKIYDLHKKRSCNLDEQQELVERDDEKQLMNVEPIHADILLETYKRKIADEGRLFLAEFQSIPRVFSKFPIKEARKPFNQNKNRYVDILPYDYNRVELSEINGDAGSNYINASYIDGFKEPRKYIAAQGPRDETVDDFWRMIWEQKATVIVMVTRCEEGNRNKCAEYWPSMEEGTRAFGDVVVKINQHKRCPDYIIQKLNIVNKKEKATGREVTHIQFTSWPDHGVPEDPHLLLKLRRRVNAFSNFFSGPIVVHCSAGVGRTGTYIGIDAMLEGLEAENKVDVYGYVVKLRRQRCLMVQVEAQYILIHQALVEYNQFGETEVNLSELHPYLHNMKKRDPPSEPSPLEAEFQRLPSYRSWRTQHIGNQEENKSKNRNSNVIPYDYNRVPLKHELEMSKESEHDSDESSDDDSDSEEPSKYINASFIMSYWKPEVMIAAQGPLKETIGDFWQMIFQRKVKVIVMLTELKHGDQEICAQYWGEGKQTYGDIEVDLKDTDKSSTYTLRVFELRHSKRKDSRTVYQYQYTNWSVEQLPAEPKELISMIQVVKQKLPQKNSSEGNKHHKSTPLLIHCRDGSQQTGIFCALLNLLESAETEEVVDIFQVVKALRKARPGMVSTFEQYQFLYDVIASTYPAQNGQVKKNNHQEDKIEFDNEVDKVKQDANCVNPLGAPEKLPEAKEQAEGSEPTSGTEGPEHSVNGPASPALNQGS

T-cell [2] = assay: Cytotoxicity measured against human T-cells; format: functional
T-cell [3] = assay: In vitro inhibition of human T-cell proliferation; format: functional, cell-based
[4] = molecular target: T2, Tyrosine-protein phosphatase non-receptor type 1 (Homo sapiens, UniProt P18031); assay: Inhibitory concentration against PTP1B using lck as substrate
T2 sequence (P18031 whole entry): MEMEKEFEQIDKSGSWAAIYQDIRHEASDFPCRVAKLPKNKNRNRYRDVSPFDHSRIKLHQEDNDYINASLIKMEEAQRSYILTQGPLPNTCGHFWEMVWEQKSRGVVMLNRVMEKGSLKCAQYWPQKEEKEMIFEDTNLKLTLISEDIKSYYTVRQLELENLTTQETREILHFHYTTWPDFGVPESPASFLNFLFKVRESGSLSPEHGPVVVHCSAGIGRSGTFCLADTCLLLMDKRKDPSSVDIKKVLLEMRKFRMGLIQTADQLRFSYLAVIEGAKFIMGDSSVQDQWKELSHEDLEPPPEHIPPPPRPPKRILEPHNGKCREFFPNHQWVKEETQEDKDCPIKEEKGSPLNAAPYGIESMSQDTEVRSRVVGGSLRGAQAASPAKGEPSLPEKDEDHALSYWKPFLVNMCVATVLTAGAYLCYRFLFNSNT

[5] = molecular target: T1, Receptor-type tyrosine-protein phosphatase C; assay: Inhibitory concentration against CD45 protein-tyrosine phosphatase using lck-10 mer as substrate
Cathepsin S = Cathepsin S (Homo sapiens, UniProt P25774); assay: Inhibitory concentration against Cathepsin S
Cathepsin S, sequence (P25774 whole entry): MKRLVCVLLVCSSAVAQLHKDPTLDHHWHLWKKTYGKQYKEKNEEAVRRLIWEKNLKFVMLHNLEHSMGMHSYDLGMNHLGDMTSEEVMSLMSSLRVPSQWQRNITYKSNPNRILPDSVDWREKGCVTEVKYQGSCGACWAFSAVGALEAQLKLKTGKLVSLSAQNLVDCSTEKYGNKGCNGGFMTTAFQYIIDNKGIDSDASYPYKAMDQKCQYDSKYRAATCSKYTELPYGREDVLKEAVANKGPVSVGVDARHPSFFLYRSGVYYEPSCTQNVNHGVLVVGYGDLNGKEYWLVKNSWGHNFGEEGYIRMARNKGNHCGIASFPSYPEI
Procedure, shortened: (§1)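 Cysteine protease assays. Peptide substrates were CBZ-L-lysine p-nitrophenyl ester, Z-Phe-Arg-NH-Mec and Z-Val-Val-Arg-NH-Mec. Values are means of experiments run in triplicate, given in µM.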

Cathepsin B = Cathepsin B (Homo sapiens, UniProt P07858); assay: Inhibitory concentration against Cathepsin B; procedure, shortened: as §1
Procathepsin L = Procathepsin L (Homo sapiens, UniProt P07711); assay: Inhibitory concentration against Cathepsin L; procedure, shortened: as §1
Procathepsin L, sequence (P07711 whole entry): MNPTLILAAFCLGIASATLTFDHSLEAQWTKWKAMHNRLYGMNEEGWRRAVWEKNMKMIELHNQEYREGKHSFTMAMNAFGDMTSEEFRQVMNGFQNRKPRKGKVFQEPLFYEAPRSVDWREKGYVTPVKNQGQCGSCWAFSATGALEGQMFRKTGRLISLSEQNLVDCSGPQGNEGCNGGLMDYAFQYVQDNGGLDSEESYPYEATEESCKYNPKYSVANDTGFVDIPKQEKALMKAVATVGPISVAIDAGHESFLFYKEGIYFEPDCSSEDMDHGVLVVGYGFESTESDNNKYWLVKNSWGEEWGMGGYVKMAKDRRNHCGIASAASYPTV

[6] = molecular target: T3, Tyrosine-protein phosphatase non-receptor type 13 (Homo sapiens, UniProt Q12923); assay: Inhibitory concentration against FAP-1 pNPP
T3 sequence (Q12923 whole entry): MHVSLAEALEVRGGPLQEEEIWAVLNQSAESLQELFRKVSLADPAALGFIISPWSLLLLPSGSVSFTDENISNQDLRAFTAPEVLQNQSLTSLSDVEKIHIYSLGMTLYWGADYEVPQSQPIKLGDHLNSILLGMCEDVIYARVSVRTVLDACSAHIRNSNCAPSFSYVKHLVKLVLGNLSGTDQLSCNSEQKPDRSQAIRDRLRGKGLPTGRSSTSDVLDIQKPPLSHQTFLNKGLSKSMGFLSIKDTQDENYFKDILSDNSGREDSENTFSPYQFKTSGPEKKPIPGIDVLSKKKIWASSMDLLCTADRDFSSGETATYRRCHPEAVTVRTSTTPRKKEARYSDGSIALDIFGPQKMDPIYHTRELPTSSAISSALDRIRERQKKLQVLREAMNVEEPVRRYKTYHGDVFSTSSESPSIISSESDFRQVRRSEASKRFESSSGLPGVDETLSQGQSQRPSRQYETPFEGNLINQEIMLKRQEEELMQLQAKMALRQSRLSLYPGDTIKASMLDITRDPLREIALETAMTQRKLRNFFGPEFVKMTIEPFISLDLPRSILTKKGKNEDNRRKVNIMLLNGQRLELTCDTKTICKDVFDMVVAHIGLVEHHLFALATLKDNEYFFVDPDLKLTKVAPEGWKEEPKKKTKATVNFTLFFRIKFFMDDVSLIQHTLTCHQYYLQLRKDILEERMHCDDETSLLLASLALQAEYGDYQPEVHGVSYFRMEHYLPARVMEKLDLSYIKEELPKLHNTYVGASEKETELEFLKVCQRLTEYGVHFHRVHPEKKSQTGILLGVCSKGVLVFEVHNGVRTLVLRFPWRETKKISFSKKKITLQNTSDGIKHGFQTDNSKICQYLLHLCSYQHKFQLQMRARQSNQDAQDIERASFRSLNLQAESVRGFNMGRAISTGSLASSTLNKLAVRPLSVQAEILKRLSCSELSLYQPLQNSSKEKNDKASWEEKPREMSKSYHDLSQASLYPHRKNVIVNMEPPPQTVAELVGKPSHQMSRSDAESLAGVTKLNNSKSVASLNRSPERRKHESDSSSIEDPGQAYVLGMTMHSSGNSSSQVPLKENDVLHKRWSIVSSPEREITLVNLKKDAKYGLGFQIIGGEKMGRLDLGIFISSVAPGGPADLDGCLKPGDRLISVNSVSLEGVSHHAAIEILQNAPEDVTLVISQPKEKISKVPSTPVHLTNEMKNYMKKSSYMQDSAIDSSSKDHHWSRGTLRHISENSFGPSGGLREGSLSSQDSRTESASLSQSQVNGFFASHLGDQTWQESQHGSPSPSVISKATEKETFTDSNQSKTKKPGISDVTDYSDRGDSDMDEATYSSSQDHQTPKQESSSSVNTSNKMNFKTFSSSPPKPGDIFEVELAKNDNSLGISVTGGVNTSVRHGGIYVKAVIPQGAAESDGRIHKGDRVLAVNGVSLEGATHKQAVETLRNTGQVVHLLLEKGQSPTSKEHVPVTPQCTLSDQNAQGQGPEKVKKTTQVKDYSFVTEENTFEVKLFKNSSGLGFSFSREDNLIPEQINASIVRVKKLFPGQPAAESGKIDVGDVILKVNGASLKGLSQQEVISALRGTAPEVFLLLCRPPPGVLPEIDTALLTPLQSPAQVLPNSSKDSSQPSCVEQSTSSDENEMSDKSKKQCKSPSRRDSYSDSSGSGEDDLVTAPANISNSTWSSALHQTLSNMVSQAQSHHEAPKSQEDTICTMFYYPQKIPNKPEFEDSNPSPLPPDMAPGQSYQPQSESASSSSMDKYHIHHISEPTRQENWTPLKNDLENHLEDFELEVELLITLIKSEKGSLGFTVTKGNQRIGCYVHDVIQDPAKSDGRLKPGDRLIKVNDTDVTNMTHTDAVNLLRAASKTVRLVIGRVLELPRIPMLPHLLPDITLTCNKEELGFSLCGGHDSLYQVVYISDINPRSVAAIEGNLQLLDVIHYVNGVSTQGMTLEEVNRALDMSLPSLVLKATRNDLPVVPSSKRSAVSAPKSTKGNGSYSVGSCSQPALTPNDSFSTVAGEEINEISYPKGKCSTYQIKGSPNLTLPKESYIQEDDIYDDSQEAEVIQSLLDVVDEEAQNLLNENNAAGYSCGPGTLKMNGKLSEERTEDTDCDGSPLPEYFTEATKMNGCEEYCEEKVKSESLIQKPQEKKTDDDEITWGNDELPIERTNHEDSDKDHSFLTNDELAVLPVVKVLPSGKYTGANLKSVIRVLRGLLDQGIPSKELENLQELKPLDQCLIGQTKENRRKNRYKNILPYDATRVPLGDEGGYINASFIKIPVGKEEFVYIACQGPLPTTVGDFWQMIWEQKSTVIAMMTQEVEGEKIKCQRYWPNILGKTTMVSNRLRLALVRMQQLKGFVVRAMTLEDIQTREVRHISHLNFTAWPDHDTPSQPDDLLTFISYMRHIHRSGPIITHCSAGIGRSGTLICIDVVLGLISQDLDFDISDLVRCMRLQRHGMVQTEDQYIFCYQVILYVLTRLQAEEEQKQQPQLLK

[7] = molecular target: T3, Tyrosine-protein phosphatase non-receptor type 13; assay: Inhibitory concentration against FAP-1 using lck-10 mer as substrate
[8] = molecular target: T1, Receptor-type tyrosine-protein phosphatase C; assay: Inhibitory concentration against CD45 protein-tyrosine phosphatase pNPP

Structure (SMILES)	IC50 [1]	CC50 (T-cell [2])	IC50 (T-cell [3])	IC50 [4]	also measured
O=C1C=C(NCCCN2CCCCC2)c2ccccc2C1=O	> 30 µM				
O=C1C(=O)c2cc(NC(=O)c3c(Cl)cc(Cl)cc3Cl)ccc2-c2ccccc21	5.4 µM	12 µM	1.3 µM		
COC(=O)CCCCCCC(=O)Nc1ccc2c(c1)-c1ccccc1C(=O)C2=O	0.7 µM	28 µM	1.3 µM		
O=C1C(=O)c2cc(-c3cc4ccccc4o3)ccc2-c2ccccc21		3.6 µM		19 µM	IC50 [5]: > 30 µM
O=C1C=C(Nc2ccccc2)c2ccccc2C1=O	> 30 µM				
O=C(O)CC/N=C1\C=C(O)C(=O)c2ccccc21	> 30 µM				
O=C1C(=O)c2cccc([N+](=O)[O-])c2-c2ccc([N+](=O)[O-])cc21	> 30 µM	> 30 µM	> 30 µM		
O=C1C(=O)c2cc(-c3ccccc3F)ccc2-c2ccccc21	0.8 µM	8.4 µM		18 µM	IC50 [5]: > 30 µM
O=C1C(=O)c2ccoc2-c2ccccc21		3.5 µM		> 30 µM	
CC(C)(C)OC(=O)CNC(=O)c1ccc2c(c1)C(=O)C(=O)c1ccccc1-2		10 µM	0.4 µM	> 30 µM	
COC(=O)CCCCCCC(=O)Nc1ccc2c(c1)C(=O)C(=O)c1ccccc1-2		14 µM			IC50 (Cathepsin S): > 10 µM; IC50 (Cathepsin B): > 10 µM; IC50 (Procathepsin L): > 10 µM; IC50 [6]: 9.9 µM; IC50 [7]: > 30 µM
O=C1C(=O)c2cccnc2-c2ccccc21		2.4 µM	0.2 µM	> 30 µM	IC50 [8]: 1.4 µM; IC50 (Cathepsin S): 0.4 µM; IC50 (Cathepsin B): > 10 µM; IC50 (Procathepsin L): 0.6 µM; IC50 [6]: 14 µM; IC50 [7]: > 30 µM; IC50 [5]: 3.1 µM
CCCC(=O)Nc1ccc2c(c1)-c1ccccc1C(=O)C2=O	0.8 µM	9.1 µM	0.8 µM	> 30 µM	IC50 [5]: 5.2 µM
O=C(Nc1ccc2c(c1)C(=O)C(=O)c1ccccc1-2)c1ccccc1F		20 µM	3.1 µM	18 µM	IC50 [8]: 0.6 µM; IC50 (Cathepsin S): 9 µM; IC50 (Cathepsin B): > 10 µM; IC50 (Procathepsin L): 0.4 µM; IC50 [6]: 0.6 µM; IC50 [7]: 20 µM; IC50 [5]: 11 µM
COc1ccccc1-c1ccc2c(c1)C(=O)C(=O)c1ccccc1-2		9.5 µM		16 µM	IC50 [5]: > 30 µM
CC(C)(C)C(=O)Nc1ccc2c(c1)C(=O)C(=O)c1ccccc1-2		3.5 µM		> 30 µM	IC50 (Cathepsin S): 0.4 µM; IC50 (Cathepsin B): > 10 µM; IC50 (Procathepsin L): 0.5 µM; IC50 [6]: 7 µM; IC50 [7]: > 30 µM; IC50 [5]: 3.8 µM
O=C(Nc1ccc2c(c1)-c1ccccc1C(=O)C2=O)c1ccccc1F	1.2 µM	15 µM	2.9 µM	> 30 µM	IC50 [5]: 5.8 µM
CC(=O)NC(CCC(N)=O)C(=O)N[C@@H](CC(=O)Nc1ccc2c(c1)C(=O)C(=O)c1ccccc1-2)C(=O)O (stereo not given in full)	1.1 µM		> 30 µM		

Structure (SMILES)	IC50 [1]	CC50 (T-cell [2])	IC50 (T-cell [3])	IC50 [4]	also measured
COC(=O)CCC(=O)Nc1cccc2c1C(=O)C(=O)c1ccccc1-2		9 µM	0.5 µM		IC50 (Cathepsin B): > 10 µM; IC50 [6]: 4.4 µM; IC50 [7]: > 30 µM
COC(=O)CCC(=O)Nc1ccc2c(c1)C(=O)C(=O)c1cc(NC(=O)CCC(=O)OC)ccc1-2		7 µM			IC50 (Cathepsin S): > 10 µM; IC50 (Cathepsin B): > 10 µM; IC50 (Procathepsin L): 5.4 µM; IC50 [6]: 12 µM; IC50 [7]: > 30 µM; IC50 [5]: 2.9 µM
O=C1C(=O)c2cc(Br)ccc2-c2ccccc21	0.4 µM	5 µM	0.6 µM		
O=C(COCc1ccccc1)Nc1ccc2c(c1)C(=O)C(=O)c1ccccc1-2		14 µM	1 µM	18 µM	
CC(C)(C)OC(=O)CNC(=O)c1ccc2c(c1)-c1ccccc1C(=O)C2=O	0.6 µM	3.2 µM	0.32 µM		
CC(=O)N[C@@H](CCC(=O)O)C(=O)NCC(=O)N[C@@H](CCC(N)=O)C(=O)N[C@@H](CC(=O)Nc1ccc2c(c1)C(=O)C(=O)c1ccccc1-2)C(=O)O (Ac-EGQD(X1)-OH)	1.5 µM		> 30 µM		
N=C(N)NCCC[C@H](NC(=O)c1ccc2c(c1)C(=O)C(=O)c1ccccc1-2)C(=O)N[C@@H](CCC(=O)O)C(=O)N1CCC[C@H]1C(=O)N[C@@H](CCCNC(=N)N)C(=O)N[C@@H](CCC(=O)O)C(=O)O (Phenanthrenequinone2carbonyl-REPRE-OH)	0.9 µM	> 30 µM	20 µM		
NC(=O)CC[C@H](NC(=O)[C@@H]1CCCN1C(=O)[C@H](CCC(=O)O)NC(=O)CNC(=O)c1ccc2c(c1)-c1ccccc1C(=O)C2=O)C(=O)N1CCC[C@H]1C(=O)O ({3Phenanthroyl(9,10-dioxo)}-GEPQP-OH)		> 30 µM	> 30 µM		
NC(=O)CC[C@H](NC(=O)CNC(=O)c1ccc2c(c1)-c1ccccc1C(=O)C2=O)C(=O)NCC(=O)N[C@@H](CCC(=O)O)C(=O)N1CCC[C@H]1C(=O)O ({3Phenanthroyl(9,10-dioxo)}-GQGEP-OH)		> 30 µM	> 30 µM		
NC(=O)CC[C@H](NC(=O)CNC(=O)c1ccc2c(c1)-c1ccccc1C(=O)C2=O)C(=O)NCC(=O)N[C@@H](CCC(N)=O)C(=O)N1CCC[C@H]1C(=O)O ({3Phenanthroyl(9,10-dioxo)}-GQGQP-OH)		> 30 µM	20 µM		
NC(=O)CC[C@H](NC(=O)[C@@H]1CCCN1C(=O)[C@H](CCC(N)=O)NC(=O)CNC(=O)c1ccc2c(c1)-c1ccccc1C(=O)C2=O)C(=O)N1CCC[C@H]1C(=O)O ({3Phenanthroyl(9,10-dioxo)}-GQPQP-OH)		> 30 µM	> 30 µM		
NC(=O)CC[C@H](NC(=O)c1ccc2c(c1)-c1ccccc1C(=O)C2=O)C(=O)N[C@@H](CCC(=O)O)C(=O)NCC(=O)N[C@@H](CCC(N)=O)C(=O)N1CCC[C@H]1C(=O)O ({3Phenanthroyl(9,10-dioxo)}-QEGQP-OH)		> 30 µM	16 µM		
NC(=O)CC[C@H](NC(=O)c1ccc2c(c1)-c1ccccc1C(=O)C2=O)C(=O)N[C@@H](CCC(=O)O)C(=O)N1CCC[C@H]1C(=O)N[C@@H](CCC(N)=O)C(=O)N1CCC[C@H]1C(=O)O ({3Phenanthroyl(9,10-dioxo)}-QEPQP-OH)		> 30 µM	5 µM		
NC(=O)CC[C@H](NC(=O)c1ccc2c(c1)-c1ccccc1C(=O)C2=O)C(=O)N[C@@H](CCC(N)=O)C(=O)NCC(=O)N[C@@H](CCC(N)=O)C(=O)N1CCC[C@H]1C(=O)O ({3Phenanthroyl(9,10-dioxo)}-QQGQP-OH)		> 30 µM	14.5 µM		
NC(=O)CC[C@H](NC(=O)c1ccc2c(c1)-c1ccccc1C(=O)C2=O)C(=O)N[C@@H](CCC(N)=O)C(=O)N1CCC[C@H]1C(=O)N[C@@H](CCC(N)=O)C(=O)N1CCC[C@H]1C(=O)O ({3Phenanthroyl(9,10-dioxo)}-QQPQP-OH)		> 30 µM	> 30 µM		
O=C1C=Cc2ccccc2C1=O [1,2-NAPHTHOQUINONE]		> 30 µM	7 µM		
O=C1C(=O)c2ccccc2-c2ccccc21 [9,10-PHENANTHRENEQUINONE]		1.3 µM	0.3 µM	> 30 µM	
